Test results reported in ChEMBL document CHEMBL1629526, “4-[1-(Substituted aryl/alkyl carbonyl)-benzoimidazol-2-yl]-benzenesulfonic acids: synthesis, antimicrobial activity, QSAR studies, and antiviral evaluation” (Eur J Med Chem, 2010).
Converted amounts (≈) assume the structure as drawn.

Tests used:
[1] = system: Staphylococcus aureus; assay: Antimicrobial activity against Staphylococcus aureus after 24 hrs by tube dilution method; type: functional
[2] = system: Bacillus subtilis; assay: Antimicrobial activity against Bacillus subtilis after 24 hrs by tube dilution method; type: functional
Summary of the method: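 Serial dilutions in double-strength nutrient broth (I.P.) with ciprofloxacin as reference, tube dilution, incubated 37 °C for 24 h. MIC is the lowest concentration that inhibited growth.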

[3] = system: Escherichia coli; assay: Antimicrobial activity against Escherichia coli after 24 hrs by tube dilution method; type: functional
[4] = system: Candida albicans; assay: Antimicrobial activity against Candida albicans after 48 hrs by tube dilution method; type: functional
[5] = system: Aspergillus niger; assay: Antimicrobial activity against Aspergillus niger after 7 days by tube dilution method; type: functional; conditions: 168 h
[6] = Cytotoxicity against cat CRFK cells assessed as cell viability by MTS assay; type: cell-based, Felis catus; conditions: crfk
Summary of the method: (§1)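 Uninfected cultures were run in parallel with the antiviral assays. Viability was read by colorimetric formazan MTS assay.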

[7] = system: Felid alphaherpesvirus 1; assay: Antiviral activity against Feline herpesvirus 1 infected in cat CRFK cells assessed as inhibition of virus induced cytopathicity after 2 to 4 days by MTS assay; type: functional, organism-based; conditions: Felid alphaherpesvirus 1, CRFK
[8] = system: Feline coronavirus; assay: Antiviral activity against Feline coronavirus infected in cat CRFK cells assessed as inhibition of virus induced cytopathicity after 2 to 4 days by MTS assay; type: functional, organism-based; conditions: Alphacoronavirus 1, CRFK
[9] = Cytotoxicity against human HEL cells assessed as altered cell morphology; type: cell-based
Summary of the method: (§2)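 Uninfected cell cultures run alongside the antiviral assays, exposed to serial compound dilutions and incubated at 37 °C for 2–4 days. Toxicity was scored microscopically and reported as the minimum cytotoxic concentration (MCC), the lowest concentration causing a detectable change in normal cell morphology.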

[10] = system: Human alphaherpesvirus 1; assay: Antiviral activity against Herpes simplex virus 1 KOS infected in HEL cells assessed as inhibition of virus induced cytopathicity after 2 to 4 days by MTS assay; type: functional, organism-based; conditions: Human alphaherpesvirus 1, KOS
[11] = system: Human alphaherpesvirus 2; assay: Antiviral activity against Herpes simplex virus 2 G infected in HEL cells assessed as inhibition of virus induced cytopathicity after 2 to 4 days by MTS assay; type: functional, organism-based; conditions: Human alphaherpesvirus 2, strain G
[12] = system: Vaccinia virus; assay: Antiviral activity against Vaccinia virus infected in HEL cells assessed as inhibition of virus induced cytopathicity after 2 to 4 days by MTS assay; type: functional, organism-based; conditions: Orthopoxvirus vaccinia
[13] = system: Vesicular stomatitis virus; assay: Antiviral activity against Vesicular stomatitis virus infected in HEL cells assessed as inhibition of virus induced cytopathicity after 2 to 4 days by MTS assay; type: functional, organism-based
[14] = system: Human alphaherpesvirus 1; assay: Antiviral activity against thymidine kinase deficient acyclovir-resistant Herpes simplex virus 1 KOS infected in HEL cells assessed as inhibition of virus induced cytopathicity after 2 to 4 days by MTS assay; type: functional, organism-based; conditions: Human alphaherpesvirus 1, KOS
[15] = system: HeLa; assay: Cytotoxicity against human HeLa cells assessed as cell viability by MTS assay; type: cell-based; conditions: hela; summary of the method: as §1
[16] = Cytotoxicity against human HeLa cells assessed as altered cell morphology; type: cell-based; summary of the method: as §2
[17] = system: Vesicular stomatitis virus; assay: Antiviral activity against Vesicular stomatitis virus infected in human HeLa cells assessed as inhibition of virus induced cytopathicity by visual scoring of CPE; type: functional, organism-based
[18] = system: Vesicular stomatitis virus; assay: Antiviral activity against Vesicular stomatitis virus infected in human HeLa cells assessed as inhibition of virus induced cytopathicity after 2 to 4 days by MTS assay; type: functional, organism-based
[19] = system: Coxsackievirus B4; assay: Antiviral activity against coxsackievirus B4 infected in human HeLa cells assessed as inhibition of virus induced cytopathicity by visual scoring of CPE; type: functional, organism-based; conditions: Enterovirus B
[20] = system: Coxsackievirus B4; assay: Antiviral activity against coxsackievirus B4 infected in human HeLa cells assessed as inhibition of virus induced cytopathicity after 2 to 4 days by MTS assay; type: functional, organism-based; conditions: Enterovirus B
[21] = system: Respiratory syncytial virus; assay: Antiviral activity against Respiratory syncytial virus infected in human HeLa cells assessed as inhibition of virus induced cytopathicity by visual scoring of CPE; type: functional, organism-based
[22] = system: Respiratory syncytial virus; assay: Antiviral activity against Respiratory syncytial virus infected in human HeLa cells assessed as inhibition of virus induced cytopathicity after 2 to 4 days by MTS assay; type: functional, organism-based
[23] = system: MDCK; assay: Cytotoxicity against MDCK cells assessed as cell viability by MTS assay; type: cell-based, Canis lupus familiaris; conditions: dog, mdck; summary of the method: as §1
[24] = Cytotoxicity against MDCK cells assessed as altered cell morphology; type: cell-based, Canis lupus familiaris; conditions: dog; summary of the method: as §2
[25] = system: Influenza A virus; assay: Antiviral activity against Influenza A H1N1 virus subtype infected in MDCK cells assessed as inhibition of virus induced cytopathicity by visual scoring of CPE; type: functional, organism-based
[26] = system: Influenza A virus; assay: Antiviral activity against Influenza A H1N1 virus subtype infected in MDCK cells assessed as inhibition of virus induced cytopathicity after 2 to 4 days by MTS assay; type: functional, organism-based
[27] = system: Influenza A virus; assay: Antiviral activity against Influenza A H3N2 virus subtype infected in MDCK cells assessed as inhibition of virus induced cytopathicity by visual scoring of CPE; type: functional, organism-based
[28] = system: Influenza A virus; assay: Antiviral activity against Influenza A H3N2 virus subtype infected in MDCK cells assessed as inhibition of virus induced cytopathicity after 2 to 4 days by MTS assay; type: functional, organism-based
[29] = system: Influenza B virus; assay: Antiviral activity against Influenza B virus infected in MDCK cells assessed as inhibition of virus induced cytopathicity by visual scoring of CPE; type: functional, organism-based
[30] = system: Influenza B virus; assay: Antiviral activity against Influenza B virus infected in MDCK cells assessed as inhibition of virus induced cytopathicity after 2 to 4 days by MTS assay; type: functional, organism-based
[31] = Cytotoxicity against african green monkey Vero cells assessed as altered cell morphology; type: cell-based; conditions: chlorocebus sabaeus; summary of the method: as §2
[32] = system: Human respirovirus 3; assay: Antiviral activity against parainfluenza-3 virus infected in african green monkey Vero cells assessed as inhibition of virus induced cytopathicity after 2 to 4 days by MTS assay; type: functional, organism-based; conditions: Human respirovirus 3, Vero
[33] = system: Mammalian orthoreovirus 1; assay: Antiviral activity against Reovirus 1 virus infected in african green monkey Vero cells assessed as inhibition of virus induced cytopathicity after 2 to 4 days by MTS assay; type: functional, organism-based; conditions: Mammalian orthoreovirus 1, Vero
[34] = system: Sindbis virus; assay: Antiviral activity against Sindbis virus infected in african green monkey Vero cells assessed as inhibition of virus induced cytopathicity after 2 to 4 days by MTS assay; type: functional, organism-based
[35] = system: Coxsackievirus B4; assay: Antiviral activity against Coxsackie virus B4 infected in african green monkey Vero cells assessed as inhibition of virus induced cytopathicity after 2 to 4 days by MTS assay; type: functional, organism-based; conditions: Enterovirus B
[36] = system: Punta Toro virus; assay: Antiviral activity against Punta Toro virus infected in african green monkey Vero cells assessed as inhibition of virus induced cytopathicity after 2 to 4 days by MTS assay; type: functional, organism-based

Compound | MBC [1] | MBC [2] | MBC [3] | MFC [4] | MFC [5] | CC50 [6] | EC50 [7] | EC50 [8] | MCC [9] | EC50 [10] | EC50 [11] | EC50 [12] | EC50 [13] | EC50 [14] | CC50 [15] | MCC [16] | EC50 [17] | EC50 [18] | EC50 [19] | EC50 [20] | also measured
O=C(c1cccc(O)c1)n1c(-c2ccc(S(=O)(=O)O)cc2)nc2ccccc21 | 12.5 µg/mL (≈ 31.7 µM) | > 50 µg/mL | 3.12 µg/mL (≈ 7.91 µM) | 50 µg/mL (≈ 127 µM) | > 50 µg/mL | > 100 µg/mL | > 100 µg/mL | > 100 µg/mL | > 100 µg/mL | > 100 µg/mL | > 100 µg/mL | > 100 µg/mL | > 100 µg/mL | > 100 µg/mL | > 100 µg/mL | > 100 µg/mL | > 100 µg/mL | > 100 µg/mL | > 100 µg/mL | > 100 µg/mL | EC50 [21]: > 100 µg/mL; EC50 [22]: > 100 µg/mL; CC50 [23]: > 100 µg/mL; MCC [24]: 100 µg/mL; EC50 [25]: > 20 µg/mL; EC50 [26]: > 20 µg/mL; EC50 [27]: > 20 µg/mL; EC50 [28]: > 20 µg/mL; EC50 [29]: > 20 µg/mL; EC50 [30]: > 20 µg/mL; MCC [31]: > 100 µg/mL; EC50 [32]: > 100 µg/mL; EC50 [33]: > 100 µg/mL; EC50 [34]: > 100 µg/mL; EC50 [35]: > 100 µg/mL; EC50 [36]: > 100 µg/mL
O=C(c1ccccc1O)n1c(-c2ccc(S(=O)(=O)O)cc2)nc2ccccc21 | 25 µg/mL (≈ 63.4 µM) | 25 µg/mL (≈ 63.4 µM) | 12.5 µg/mL (≈ 31.7 µM) | 50 µg/mL (≈ 127 µM) | > 50 µg/mL | > 100 µg/mL | > 100 µg/mL | > 100 µg/mL | > 100 µg/mL | > 100 µg/mL | > 100 µg/mL | > 100 µg/mL | > 100 µg/mL | > 100 µg/mL | > 100 µg/mL | > 100 µg/mL | > 100 µg/mL | > 100 µg/mL | > 100 µg/mL | > 100 µg/mL | EC50 [21]: > 100 µg/mL; EC50 [22]: > 100 µg/mL; CC50 [23]: > 100 µg/mL; MCC [24]: 100 µg/mL; EC50 [25]: > 20 µg/mL; EC50 [26]: > 20 µg/mL; EC50 [27]: > 20 µg/mL; EC50 [28]: > 20 µg/mL; EC50 [29]: > 20 µg/mL; EC50 [30]: > 20 µg/mL; MCC [31]: > 100 µg/mL; EC50 [32]: > 100 µg/mL; EC50 [33]: > 100 µg/mL; EC50 [34]: > 100 µg/mL; EC50 [35]: > 100 µg/mL; EC50 [36]: > 100 µg/mL
Cc1ccc(C(=O)n2c(-c3ccc(S(=O)(=O)O)cc3)nc3ccccc32)cc1 | 12.5 µg/mL (≈ 31.9 µM) | 6.25 µg/mL (≈ 15.9 µM) | 25 µg/mL (≈ 63.7 µM) | 50 µg/mL (≈ 127 µM) | > 50 µg/mL | > 100 µg/mL | > 100 µg/mL | > 100 µg/mL | > 100 µg/mL | > 100 µg/mL | > 100 µg/mL | > 100 µg/mL | > 100 µg/mL | > 100 µg/mL | > 100 µg/mL | > 100 µg/mL | > 100 µg/mL | > 100 µg/mL | > 100 µg/mL | > 100 µg/mL | EC50 [21]: > 100 µg/mL; EC50 [22]: > 100 µg/mL; CC50 [23]: > 100 µg/mL; MCC [24]: > 100 µg/mL; EC50 [27]: > 100 µg/mL; EC50 [28]: > 100 µg/mL; EC50 [29]: > 100 µg/mL; EC50 [30]: > 100 µg/mL; MCC [31]: > 100 µg/mL; EC50 [32]: > 100 µg/mL; EC50 [33]: > 100 µg/mL; EC50 [34]: > 100 µg/mL; EC50 [35]: > 100 µg/mL; EC50 [36]: > 100 µg/mL
O=C(c1ccc(O)cc1O)n1c(-c2ccc(S(=O)(=O)O)cc2)nc2ccccc21 | 12.5 µg/mL (≈ 30.5 µM) | 25 µg/mL (≈ 60.9 µM) | 1.56 µg/mL (≈ 3.8 µM) | 12.5 µg/mL (≈ 30.5 µM) | > 50 µg/mL | > 100 µg/mL | > 100 µg/mL | > 100 µg/mL | 100 µg/mL | > 20 µg/mL | > 20 µg/mL | > 20 µg/mL | > 20 µg/mL | > 20 µg/mL | > 100 µg/mL | > 100 µg/mL | > 100 µg/mL | > 100 µg/mL | > 100 µg/mL | > 100 µg/mL | EC50 [21]: > 100 µg/mL; EC50 [22]: > 100 µg/mL; CC50 [23]: 54 µg/mL (≈ 132 µM); MCC [24]: 20 µg/mL; EC50 [25]: > 4 µg/mL; EC50 [26]: > 4 µg/mL; EC50 [27]: > 4 µg/mL; EC50 [28]: > 4 µg/mL; EC50 [29]: > 4 µg/mL; EC50 [30]: > 4 µg/mL; MCC [31]: > 100 µg/mL; EC50 [32]: > 100 µg/mL; EC50 [33]: > 100 µg/mL; EC50 [34]: > 100 µg/mL; EC50 [35]: > 100 µg/mL; EC50 [36]: > 100 µg/mL
